Test results as given in ChEMBL document CHEMBL1287751, “Development of a sphingosine kinase 1 specific small-molecule inhibitor” (Bioorg Med Chem Lett, 2010).
One block for each compound: values may come before it. Active and inactive are the calls of the source. No cut-off for these calls is given here.

Legend:
Sphingosine kinase 1 [1] = target: T1, Sphingosine kinase 1 (Homo sapiens, UniProt Q9NYA1); test: Inhibition of His6x-tagged recombinant sphingosine kinase 1 expressed in HEK293 cells at 10.7 uM; type: cell-based
T1 sequence (Q9NYA1 whole entry): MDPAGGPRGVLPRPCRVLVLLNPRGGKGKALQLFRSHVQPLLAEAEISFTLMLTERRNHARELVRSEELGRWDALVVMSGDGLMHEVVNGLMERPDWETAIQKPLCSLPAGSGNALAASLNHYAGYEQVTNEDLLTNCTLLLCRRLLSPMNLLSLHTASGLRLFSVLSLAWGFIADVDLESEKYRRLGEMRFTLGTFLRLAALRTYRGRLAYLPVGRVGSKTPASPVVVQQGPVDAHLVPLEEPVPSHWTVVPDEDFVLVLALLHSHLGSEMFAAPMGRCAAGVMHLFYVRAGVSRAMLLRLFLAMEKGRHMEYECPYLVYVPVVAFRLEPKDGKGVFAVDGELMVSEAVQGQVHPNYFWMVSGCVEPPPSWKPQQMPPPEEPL
How it was run: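 Affinity-purified His6X-tagged SphK1, recombinantly overexpressed in HEK293 cells. Substrate was 25 µM D-erythro-sphingosine in SKAAB buffer, without BSA conjugation or Triton X-100 micelles. Compounds screened at 10.7 µM, with DMSO controls at ≤5% of reaction volume. Reported as % inhibition, averages of two separate experiments.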

Sphingosine kinase 1 [2] = target: T1, Sphingosine kinase 1; test: Non-competitive inhibition of recombinant sphingosine kinase 1 using ATP as substrate by Lineweaver-Burke plot analysis
[3] = target: T2, Sphingosine kinase 2 (Homo sapiens) (UniProt Q9NRA0); test: Inhibition of sphingosine kinase 2 up to 25 uM
T2 sequence (whole entry): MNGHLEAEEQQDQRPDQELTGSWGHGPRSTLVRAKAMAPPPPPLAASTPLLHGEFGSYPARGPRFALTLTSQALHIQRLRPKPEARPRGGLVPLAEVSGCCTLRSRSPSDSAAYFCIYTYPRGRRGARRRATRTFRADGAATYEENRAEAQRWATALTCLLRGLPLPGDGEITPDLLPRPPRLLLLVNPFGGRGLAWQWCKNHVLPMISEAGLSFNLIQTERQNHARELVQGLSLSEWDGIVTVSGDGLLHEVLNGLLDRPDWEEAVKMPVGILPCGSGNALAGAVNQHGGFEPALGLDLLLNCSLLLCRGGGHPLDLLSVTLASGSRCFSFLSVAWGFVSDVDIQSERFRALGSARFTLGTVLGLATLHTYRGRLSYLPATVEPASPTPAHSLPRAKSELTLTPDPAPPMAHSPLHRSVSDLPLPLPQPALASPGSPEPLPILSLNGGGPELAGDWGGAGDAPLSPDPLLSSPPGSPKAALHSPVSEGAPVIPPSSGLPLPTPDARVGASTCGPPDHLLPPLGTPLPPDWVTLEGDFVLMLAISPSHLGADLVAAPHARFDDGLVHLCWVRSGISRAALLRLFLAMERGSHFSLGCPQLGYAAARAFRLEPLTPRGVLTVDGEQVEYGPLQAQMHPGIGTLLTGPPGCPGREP
How it was run: (§1)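 SphK2 activity assay in SKAAB buffer supplemented with 1 M KCl. Substrate was D-erythro-sphingosine delivered without BSA or Triton X-100. DMSO ≤5% of reaction volume.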

Sphingosine kinase 1 [4] = target: T1, Sphingosine kinase 1; test: Inhibition of sphingosine kinase 1 in human A549 cells assessed as reduction in sphingosine-1-phosphate cellular level at 1 uM after 48 hrs by thin layer chromatography relative to control; type: cell-based
How it was run: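 A549 cells treated with 1 µM compound for 48 h. SphK activity assays were run on whole-cell lysates, lipids were separated by thin layer chromatography, and S1P was compared with DMSO-treated controls.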

MCF7 [5] = test: Cytotoxicity against human MCF7 cells after 48 hrs by sulforhodamine B assay; type: functional, cell-based; settings: MCF7, 48 h
MCF7 [6] = test: Cytotoxicity against human tamoxifen-resistant MCF7 cells after 48 hrs by sulforhodamine B assay; type: functional, cell-based; settings: MCF7, 48 h
[7] = Cytotoxicity against human NCI/ADR cells after 48 hrs by sulforhodamine B assay; type: functional, cell-based; settings: NCI/ADR-RES
NCI-H460 = test: Cytotoxicity against human H460 cells after 48 hrs by sulforhodamine B assay; type: functional, cell-based; settings: NCI-H460, 48 h
NCI-H226 = test: Cytotoxicity against human NCI-H226 cells after 48 hrs by sulforhodamine B assay; type: functional, cell-based; settings: NCI-H226, 48 h
U-251 = test: Cytotoxicity against human U251 cells after 48 hrs by sulforhodamine B assay; type: functional, cell-based; settings: U-251, 48 h
[8] = Cytotoxicity against human U87MG cells after 48 hrs by sulforhodamine B assay; type: functional, cell-based, U-87MG ATCC; settings: U-87 MG
PANC-1 = test: Cytotoxicity against human PANC1 cells after 48 hrs by sulforhodamine B assay; type: functional, cell-based; settings: PANC-1, 48 h
MIA PaCa-2 = test: Cytotoxicity against human MIAPaCa2 cells after 48 hrs by sulforhodamine B assay; type: functional, cell-based; settings: MIA PaCa-2, 48 h
BXPC-3 = test: Cytotoxicity against human BxPC3 cells after 48 hrs by sulforhodamine B assay; type: functional, cell-based; settings: BXPC-3, 48 h
[9] = Cytotoxicity against human KG1a cells after 48 hrs by sulforhodamine B assay; type: functional, cell-based; settings: KG-1a
[10] = Cytotoxicity against human Kusami-3 cells after 48 hrs by sulforhodamine B assay; type: functional, cell-based; settings: Kusami-3, 48 h
HL-60 [11] = test: Cytotoxicity against human HL60 cells after 48 hrs by sulforhodamine B assay; type: functional, cell-based; settings: HL-60, 48 h
HL-60 [12] = test: Cytotoxicity against VCR-resistance human HL60 cells after 48 hrs by sulforhodamine B assay; type: functional, cell-based; settings: HL-60, 48 h
SH-SY5Y = test: Cytotoxicity against human SH-SY5Y cells after 48 hrs by sulforhodamine B assay; type: functional, cell-based
Sphingosine kinase 1 [13] = target: T1, Sphingosine kinase 1; test: Competitive inhibition of recombinant sphingosine kinase 1 using D-erythro-sphingosine as substrate by Lineweaver-Burke plot analysis
How it was run: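 Recombinant His6X-tagged SphK1, affinity purified from HEK293 overexpression, assayed with varying D-erythro-sphingosine concentrations, with inhibitor absent or at 10 and 17 µM. Sph delivered in SKAAB buffer without BSA conjugation or Triton X-100 micelles. DMSO ≤5% of reaction. Ki and mechanism from linear regression.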

A549 = test: Ratio of compound cytotoxicity at 1 uM to SKI-I cytotoxicity for human A549 cells
[14] = target: T2, Sphingosine kinase 2 (Homo sapiens); test: Inhibition of sphingosine kinase 2; how it was run: as §1

SMILES: COc1ccc(-c2cc(C(=O)N/N=C(\C)c3ccc(Cl)cc3)[nH]n2)cc1
inhibition (Sphingosine kinase 1 [1]): 46.8%

SMILES: COc1ccc(-c2cc(C(=O)N/N=C/c3ccc(O)cc3)[nH]n2)cc1
inhibition (Sphingosine kinase 1 [1]): 14.3%

SMILES: CCN(CC)c1ccc(/C=N/NC(=O)c2cc(-c3ccc(OC)cc3)n[nH]2)cc1
inhibition (Sphingosine kinase 1 [1]): 38%

SMILES: COc1ccc(/C(C)=N/NC(=O)c2cc(-c3ccc(C)cc3)n[nH]2)cc1OC
inhibition (Sphingosine kinase 1 [1]): 21.8%

SMILES: COc1ccc(-c2cc(C(=O)N/N=C(\C)c3ccc(OC)c(OC)c3)[nH]n2)cc1
inhibition (Sphingosine kinase 1 [2]): Active
inhibition [3]: inactive
inhibition (Sphingosine kinase 1 [4]): Active
IC50 (MCF7 [5]): 1300 nM
IC50 (MCF7 [6]): 1800 nM
IC50 [7]: 1500 nM
IC50 (NCI-H460): 300 nM
IC50 (NCI-H226): 300 nM
IC50 (U-251): 500 nM
IC50 [8]: 600 nM
IC50 (PANC-1): 100 nM
IC50 (MIA PaCa-2): 100 nM
IC50 (BXPC-3): 200 nM
IC50 [9]: 500 nM
IC50 [10]: 200 nM
IC50 (HL-60 [11]): 200 nM
IC50 (HL-60 [12]): 200 nM
IC50 (SH-SY5Y): 300 nM
Ki (Sphingosine kinase 1 [13]): 1330 nM
inhibition (Sphingosine kinase 1 [1]): 59.6%
cytotoxicity ratio (A549): 1.37

SMILES: COc1ccc(-c2cc(C(=O)N/N=C/c3ccc4ccccc4c3)[nH]n2)cc1
inhibition (Sphingosine kinase 1 [1]): 52.5%

SMILES: COc1ccc(-c2cc(C(=O)N/N=C/c3cccc(O)c3)[nH]n2)cc1
inhibition (Sphingosine kinase 1 [1]): 15.5%

SMILES: COc1ccc(-c2cc(C(=O)N/N=C/c3ccc(OC)c(OC)c3)[nH]n2)cc1
inhibition (Sphingosine kinase 1 [1]): 44.5%

SMILES: COc1ccc(-c2cc(C(=O)N/N=C/c3cc(O)cc(O)c3)[nH]n2)cc1
inhibition (Sphingosine kinase 1 [1]): 12.5%

SMILES: COc1ccc(-c2cc(C(=O)N/N=C/c3ccc(F)cc3)[nH]n2)cc1
inhibition (Sphingosine kinase 1 [1]): 27.4%

SMILES: O=C(N/N=C/c1ccccc1O)c1cc(-c2ccccc2)n[nH]1
inhibition (Sphingosine kinase 1 [1]): 11.9%

SMILES: COc1ccc(-c2cc(C(=O)N/N=C/c3ccc(C(C)C)cc3)[nH]n2)cc1
inhibition (Sphingosine kinase 1 [1]): 15.3%

The remaining lines, values ahead:

inhibition (Sphingosine kinase 1 [1]): 9.8%
SMILES: Cc1ccc(-c2cc(C(=O)N/N=C/c3ccccc3O)[nH]n2)cc1

inhibition [14]: Dose-dependent effect
inhibition (Sphingosine kinase 1 [4]): Active
Ki (Sphingosine kinase 1 [13]): 1060 nM
SMILES: O=C(N/N=C/c1c(O)ccc2ccccc12)c1cc(-c2ccc3ccccc3c2)n[nH]1

inhibition (Sphingosine kinase 1 [1]): 39.5%
SMILES: O=C(N/N=C/c1ccc(O)cc1O)c1cc(-c2ccc3ccccc3c2)n[nH]1

inhibition (Sphingosine kinase 1 [1]): 30.8%
SMILES: COc1ccc(-c2cc(C(=O)N/N=C/c3ccc(O)cc3O)[nH]n2)cc1

inhibition (Sphingosine kinase 1 [1]): 28%
SMILES: O=C(N/N=C/c1ccc(O)cc1)c1cc(-c2ccc3ccccc3c2)n[nH]1

inhibition (Sphingosine kinase 1 [1]): 33.5%
SMILES: COc1ccc(-c2cc(C(=O)N/N=C/c3ccccc3O)[nH]n2)cc1

inhibition (Sphingosine kinase 1 [1]): 25.1%
SMILES: O=C(N/N=C/c1cccc(O)c1)c1cc(-c2ccc3ccccc3c2)n[nH]1

inhibition (Sphingosine kinase 1 [1]): 59.3%
SMILES: O=C(N/N=C/c1ccccc1O)c1cc(-c2ccc3ccccc3c2)n[nH]1
